Experiment [1] has as its system Acinetobacter baumannii. Put plainly: Antibacterial activity against Acinetobacter baumannii ATCC 17978 assessed as bacterial growth at 0.09 mg/L in presence of 150 mM NaCl. Type of experiment: functional, organism-based. The method in brief:
(§1)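 Overnight cultures were diluted 1:100 in NaCl-free MHB and grown to OD600 0.4. They were then diluted to 10^5 CFU/ml in MHB with or without 150 mM NaCl, plus or minus antibiotic. Growth was run in triplicate for 12 h at 37°C with shaking at 180 rpm, and OD600 was read every 2 h.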

The subject of experiment [2] is Acinetobacter baumannii. Put plainly: Antibacterial activity against Acinetobacter baumannii using MHB medium assessed as bacterial growth at 0.09 mg/L in presence of 150 mM of KCl. Type of experiment: functional, organism-based. The method in brief: (§2)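 Growth-curve challenge with 150 mM KCl in place of NaCl. Overnight cultures were diluted 1:100 in NaCl-free MHB and grown to OD600 0.4. They were then diluted to 10^5 CFU/ml in MHB with or without 150 mM KCl, plus antibiotic. Cultures ran in triplicate for 12 h at 37°C with shaking at 180 rpm, and OD600 was read every 2 h.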

For experiment [3], the system named is Acinetobacter baumannii. Put plainly: Antibacterial activity against Acinetobacter baumannii isolate 2824 isolated from human urine. It is filed as functional, organism-based.
The subject of experiment [4] is Acinetobacter baumannii. Put plainly: Antibacterial activity against Acinetobacter baumannii isolate 4860 isolated from human urine. Type of experiment: functional, organism-based.
For experiment [5], the system named is Acinetobacter baumannii. Put plainly: Antibacterial activity against Acinetobacter baumannii isolate 5191 isolated from human urine. Type of experiment: functional, organism-based.
For experiment [6], the system named is Acinetobacter baumannii. Put plainly: Antibacterial activity against Acinetobacter baumannii ATCC 17978 isolated from human CSF. Type of experiment: functional, organism-based.
In experiment [7] the test system is Acinetobacter baumannii. As to the kind of experiment: Antibacterial activity against Acinetobacter baumannii isolate 510 isolated from human sputum. It is filed as functional, organism-based.
Experiment [8] deals with Acinetobacter baumannii. As to the kind of experiment: Antibacterial activity against Acinetobacter baumannii isolate 2898 isolated from human ankle. It is filed as functional, organism-based.
Experiment [9] deals with Acinetobacter baumannii. As to the kind of experiment: Antibacterial activity against Acinetobacter baumannii ATCC 17978 assessed as bacterial growth at 4.5 mg/L in presence of 150 mM NaCl. Type of experiment: functional. Summed up: as §1
Experiment [10] relates to Acinetobacter baumannii. Put plainly: Antibacterial activity against Acinetobacter baumannii using MHB medium assessed as bacterial growth at 4.5 mg/L in presence of 150 mM of KCl. It is filed as functional, organism-based. The method in brief:
as §2

Experiment [11] concerns Acinetobacter baumannii. Put plainly: Antibacterial activity against Acinetobacter baumannii using MHB medium assessed as bacterial growth at 4.5 mg/L after 12 hrs in presence of 30 mg/L efflux pump inhibitor PAbetaN. It is filed as functional, organism-based.
For experiment [12], the system named is Acinetobacter baumannii. As to the kind of experiment: Antibacterial activity against Acinetobacter baumannii using MHB medium with 150 mM assessed as bacterial growth at 4.5 mg/L after 12 hrs in presence of 30 mg/L efflux pump inhibitor PAbetaN. Type of experiment: functional, organism-based.
The subject of experiment [13] is Acinetobacter baumannii. Put plainly: Antibacterial activity against Acinetobacter baumannii ATCC 17978 assessed as bacterial growth at 1.125 mg/L in presence of 150 mM NaCl. It is filed as functional. The method in brief:
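Strain grown overnight, diluted 1:100 in MHB without NaCl and grown to OD600 0.4. Then diluted to 10^5 CFU/ml in MHB supplemented with 150 mM NaCl, with or without gentamicin 1.125 mg/liter. Incubated 12 h at 37°C with shaking at 180 rpm, in triplicate. Growth followed by OD600 every 2 h.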

Experiment [14] has as its system Acinetobacter baumannii. As to the kind of experiment: Antibacterial activity against Acinetobacter baumannii ATCC 17978 assessed as bacterial growth at 0.0625 mg/L in presence of 150 mM NaCl. It is filed as functional. The method in brief:
as §1

The source made the active and inactive calls. The rule behind the calls is not given here.

For `C[C@H]1COc2c(N3CCN(C)CC3)c(F)cc3c(=O)c(C(=O)O)cn1c23`, the result in the experiment with Acinetobacter baumannii [1], in the experiment with Acinetobacter baumannii [2], in the experiment on Acinetobacter baumannii [3], with Acinetobacter baumannii [4] and with Acinetobacter baumannii [5] was inactive.
Regarding `CO/N=C(\C(=O)N[C@@H]1C(=O)N2C(C(=O)[O-])=C(C[N+]3(C)CCCC3)CS[C@H]12)c1csc(N)n1`, in the experiment with Acinetobacter baumannii [6], the outcome was Active. Also, the result in the experiment with Acinetobacter baumannii [7], in the experiment with Acinetobacter baumannii [3], in the experiment with Acinetobacter baumannii [8], in the experiment with Acinetobacter baumannii [4] and in the experiment with Acinetobacter baumannii [5] was inactive.
For `CO/N=C(\C(=O)N[C@@H]1C(=O)N2C(C(=O)O)=C(COC(C)=O)CS[C@H]12)c1csc(N)n1`, the outcome with Acinetobacter baumannii [7], with Acinetobacter baumannii [3], in the experiment on Acinetobacter baumannii [8], with Acinetobacter baumannii [4] and in the experiment on Acinetobacter baumannii [5] was inactive.
`CN(C)[C@@H]1C(O)=C(C(N)=O)C(=O)[C@@]2(O)C(O)=C3C(=O)c4c(O)cccc4[C@@](C)(O)[C@H]3C[C@@H]12`: the outcome in the experiment on Acinetobacter baumannii [3], in the experiment with Acinetobacter baumannii [4] and with Acinetobacter baumannii [5] was inactive.
With `CO/N=C(\C(=O)N[C@@H]1C(=O)N2C(C(=O)O)=C(CSc3nc(=O)c(O)nn3C)CS[C@H]12)c1csc(N)n1`, the result with Acinetobacter baumannii [7], in the experiment on Acinetobacter baumannii [3], with Acinetobacter baumannii [8], in the experiment with Acinetobacter baumannii [4] and in the experiment on Acinetobacter baumannii [5] was inactive.
As for `C[C@H]1[C@H](NC(=O)/C(=N\OC(C)(C)C(=O)O)c2csc(N)n2)C(=O)N1S(=O)(=O)O`, the result in the experiment with Acinetobacter baumannii [6], with Acinetobacter baumannii [7], in the experiment with Acinetobacter baumannii [3], in the experiment with Acinetobacter baumannii [8], with Acinetobacter baumannii [4] and in the experiment on Acinetobacter baumannii [5] was inactive.
Regarding `O=C(O)c1cn(C2CC2)c2cc(N3CCNCC3)c(F)cc2c1=O`, the outcome with Acinetobacter baumannii [7], in the experiment on Acinetobacter baumannii [3], in the experiment with Acinetobacter baumannii [8], in the experiment with Acinetobacter baumannii [4] and in the experiment on Acinetobacter baumannii [5] was inactive.
As to `CC(C)(O/N=C(\C(=O)N[C@@H]1C(=O)N2C(C(=O)[O-])=C(C[n+]3ccccc3)CS[C@H]12)c1csc(N)n1)C(=O)O`, the outcome in the experiment with Acinetobacter baumannii [7], with Acinetobacter baumannii [3], in the experiment on Acinetobacter baumannii [8], with Acinetobacter baumannii [4] and in the experiment with Acinetobacter baumannii [5] was inactive.
As to `C[C@@H](O)[C@H]1C(=O)N2C(C(=O)O)=C(S[C@@H]3CN[C@H](C(=O)N(C)C)C3)[C@H](C)[C@H]12`, the outcome in the experiment with Acinetobacter baumannii [6], with Acinetobacter baumannii [7], in the experiment on Acinetobacter baumannii [3] and in the experiment on Acinetobacter baumannii [8] was Active.
As for `NCC[C@H](O)C(=O)N[C@@H]1C[C@H](N)[C@@H](O[C@H]2O[C@H](CN)[C@@H](O)[C@H](O)[C@H]2O)[C@H](O)[C@H]1O[C@H]1O[C@H](CO)[C@@H](O)[C@H](N)[C@H]1O`, the outcome in the experiment on Acinetobacter baumannii [9], in the experiment with Acinetobacter baumannii [10], in the experiment on Acinetobacter baumannii [12], with Acinetobacter baumannii [7], in the experiment with Acinetobacter baumannii [3] and in the experiment on Acinetobacter baumannii [8] was inactive. Further, the outcome with Acinetobacter baumannii [4] and with Acinetobacter baumannii [5] was inactive. Besides, the outcome in the experiment on Acinetobacter baumannii [11] and in the experiment with Acinetobacter baumannii [6] was Active.
As to GENTAMICIN, the outcome with Acinetobacter baumannii [13], with Acinetobacter baumannii [7], in the experiment with Acinetobacter baumannii [3], in the experiment with Acinetobacter baumannii [8], in the experiment on Acinetobacter baumannii [4] and in the experiment on Acinetobacter baumannii [5] was inactive. In addition, the result in the experiment on Acinetobacter baumannii [6] was Active.
In the case of `NC[C@H]1O[C@H](O[C@H]2[C@H](O)[C@@H](O[C@H]3O[C@H](CO)[C@@H](O)[C@H](N)[C@H]3O)[C@H](N)C[C@@H]2N)[C@H](N)C[C@@H]1O`, in the experiment with Acinetobacter baumannii [6], the result was Active. Further, the result in the experiment with Acinetobacter baumannii [7], in the experiment on Acinetobacter baumannii [3], in the experiment with Acinetobacter baumannii [8], with Acinetobacter baumannii [4] and with Acinetobacter baumannii [5] was inactive.
As for `C[C@@H](O)[C@H]1C(=O)N2C(C(=O)O)=C(SCCNC=N)C[C@H]12`, in the experiment with Acinetobacter baumannii [14], the result was inactive. The result with Acinetobacter baumannii [6], with Acinetobacter baumannii [7], with Acinetobacter baumannii [3], in the experiment with Acinetobacter baumannii [8], in the experiment on Acinetobacter baumannii [4] and with Acinetobacter baumannii [5] was Active.

For the origin of these results see ChEMBL document CHEMBL1240380, “Acinetobacter baumannii increases tolerance to antibiotics in response to monovalent cations” (Antimicrob Agents Chemother, 2010).
